CCR6 antagonist: blocks CCL20-driven beta-arrestin recruitment at human CCR6; P51684; CHO-K1 CCR6 PathHunter beta-arrestin, luminescence, CCL20-stimulated; inhibition, % at 20 µM; 340,000 tested, 0.49% active; AID 493098;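 active means compounds whose inhibition of the agonist-driven luminescence signal at 20 µM reaches about 50%, limit read from the data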;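 further: cells stimulated with CCL20 at 14 nM final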
APJ antagonist: APJ receptor antagonism; P35414; CHO-K1 APJ beta-arrestin complementation, luminescence; inhibition, % at 20 µM; 330,000 tested, 0.32% active; AID 2521;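 active means inhibition above about 40% at 20 µM, limit read from the data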;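 further: cells challenged with 10 nM apelin-13 agonist together with compound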
APJ agonist: agonists of human APJ apelin receptor; activation, % at 20 µM; P35414; 330,000 tested, 0.11% active; CHO-K1 APJ PathHunter beta-arrestin, luminescence; 0% DMSO wells, 100% apelin;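 active means activation more than six SD over the plate average, tested at 20 µM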
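Assay system: engineered CHO-K1 APJ arrestin reporter cells; Amount: 1000 CHO-K1 reporter cells seeded per well; Dosing: one dose, 20 µM compound, 1% DMSO; Times: compound stimulation 90 min at 25 °C, detection 60 min; Measured by: luminescent beta-gal fragment complementation, chemiluminescent substrate; Read-out: APJ–arrestin association signal; Controls: DMSO vs Apelin-13 10 nM.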
HTR2A ag: mouse HTR2A agonism via beta-arrestin recruitment; P35363; CHO-K1 mHTR2A beta-arrestin complementation, luminescence; percent of 30 µM serotonin response; activation, % at 7.6 µM; 360,000 tested, 0.66% active; AID 624169;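 active means activation above a run cutoff, the mean activation of all tested compounds plus 3 SD, cut at about 14% in these data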
CXCR6 inh: inhibitors of human CXCR6 receptor; inhibition, % at 20 µM; O00574; CHO-K1 PathHunter CXCR6 beta-arrestin, luminescence; AID 602244; 360,000 tested, 0.36% active; in the data active means inhibition above about 34%, passing the limit was not always enough;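 further: antagonist mode with CXCL16 agonist at 10 nM final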
EBI2 antag: blocks human EBI2 receptor beta-arrestin signaling | P32249 | EBI2 beta-arrestin recruitment, luminescence, 7a,25-OHC stimulated | inhibition, % at 5 µM | 360,000 tested, 0.81% active | AID 651636; in the data active means inhibition above about 38%;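 further: enzyme fragment complementation signal reports receptor beta-arrestin coupling in cells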
MOR ag counter: activates human mu opioid receptor in HTR2A counterscreen; U2OS OPRM1 beta-arrestin PathHunter, luminescence; DMSO 0%, DAMGO 9.3 µM 100%; shares compounds with HTR2A ag; activation, % at 9.3 µM; 2,300 tested, 5.3% active;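 active means mean activation above the mean of DMSO-only wells plus 3 SD, cut at about 0.5% in these data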
Target sequence (P35372 whole entry, looked up): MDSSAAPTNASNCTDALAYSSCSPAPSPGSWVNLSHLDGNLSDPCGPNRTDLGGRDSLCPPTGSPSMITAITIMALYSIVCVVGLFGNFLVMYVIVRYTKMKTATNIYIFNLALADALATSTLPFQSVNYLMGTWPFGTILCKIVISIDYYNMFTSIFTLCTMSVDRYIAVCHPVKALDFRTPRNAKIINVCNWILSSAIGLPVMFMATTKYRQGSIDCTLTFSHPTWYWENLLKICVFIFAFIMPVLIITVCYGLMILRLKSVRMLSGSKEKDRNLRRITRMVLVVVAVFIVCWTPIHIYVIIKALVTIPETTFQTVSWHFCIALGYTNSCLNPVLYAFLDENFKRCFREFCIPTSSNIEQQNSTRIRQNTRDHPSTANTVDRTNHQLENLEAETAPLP
HTR2A ag conf: confirmation of mouse HTR2A serotonin receptor agonists; shares compounds with HTR2A ag; CHO-K1 PathHunter beta-arrestin recruitment, luminescence; DMSO 0%, 30 µM serotonin 100%; activation, % at 7.6 µM; 2,300 tested, 19% active; AID 624381;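 active means mean activation across triplicates above the hit threshold derived in the original primary screen, cut at about 15% in these data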
A number is an active result; – = inactive; · = no result given. Hits are enriched below; roughly 2.1% of the tested compounds scored in any of these assays.

SMILES	CCR6 antagonist	APJ antagonist	APJ agonist	HTR2A ag	CXCR6 inh	EBI2 antag	MOR ag counter	HTR2A ag conf
CC(C)CC(=O)Nc1ccc(C(=O)COC(=O)CN2C(=O)NC3(CCCCC3C)C2=O)cc1 (centres undefined)	–	–	–	18	–	–	–	–
COc1ccc(OC)c(CN2CCN(C(=O)c3ccco3)CC2)c1	–	–	–	16	–	–	1.2	34
COc1ccc(NC(=O)CNS(=O)(=O)c2cccs2)cc1	–	–	–	24	–	–	–	–
COc1ccc2[nH]cc(CCNC(=S)NC3CCCC3)c2c1	–	–	–	–	–	–	·	·
Cn1nnnc1SCC(=O)Nc1cccc([N+](=O)[O-])c1	–	–	–	–	–	–	·	·
CCOc1ccc(NC(=O)CCN2CCN(c3ccccc3F)CC2)cc1	–	–	–	21	–	–	–	45
CC(=NNS(=O)(=O)c1cccc([N+](=O)[O-])c1)c1ccc(-n2ccnc2)cc1	–	–	–	15	–	–	–	–
CSCCC(c1nc2ccccc2[nH]1)n1c(-c2cc(C(F)(F)F)cc(C(F)(F)F)c2)nc2ccccc21 (centres undefined)	·	·	·	19	·	–	0.8	–
COc1cccc(C(=O)Nc2nnc(S(=O)(=O)N(C)Cc3ccccc3)s2)c1	–	–	–	22.2	–	–	–	–
Nc1ncnc2c1ncn2[C@@H]1O[C@H](C(=O)N2CCC[C@@H]2C(=O)OCc2ccccc2)[C@@H](O)[C@H]1O	·	·	·	15	–	–	–	–
Cc1ccc(NC(=O)CNCc2ccccc2)c(Br)c1	–	–	–	–	–	–	·	·
Cc1csc(NC(=O)C2CCCN(S(=O)(=O)c3ccc4c(c3)oc(=O)n4C)C2)n1 (centres undefined)	–	–	–	21	–	–	–	–
CCCS(=O)(=O)NC(=O)C1(C)CCCN(C(=O)c2ccccc2C(F)(F)F)C1 (centres undefined)	·	·	·	19.7	–	–	–	–
CC(C(=O)Nc1sc2c(c1C#N)CCCCC2)N1C(=O)c2ccccc2C1=O (centres undefined)	–	–	–	25	–	–	–	–
CCOc1cccc2sc(N(CCCN(C)C)C(=O)c3ccc(S(=O)(=O)N4CCc5ccccc5C4)cc3)nc12	–	–	–	–	–	–	·	·
CC(Cc1ccccc1)NC(=O)C1(c2ccccc2)CCOCC1 (centres undefined)	–	–	–	–	–	–	·	·
Cc1nc(-c2ccc(F)cc2)c(CC(=O)N(C)CC(=O)Nc2cccc(F)c2)s1	·	·	·	–	–	–	·	·
O=C(Cn1nc(-c2ccco2)ccc1=O)Nc1ccc(Cl)c(Cl)c1	–	–	–	–	–	–	·	·
C=CCn1cc(-c2ccc(Cl)cc2)cc(C#N)c1=O	–	–	–	–	–	–	·	·
O=C1CN(C(=O)C2CCC(=O)N(CCc3ccc(Cl)cc3)C2)CCN1 (centres undefined)	–	–	–	17	–	–	–	–
CCCC(=O)Oc1ccc(C2NC(=O)c3ccccc3O2)cc1 (centres undefined)	–	–	–	–	–	–	·	·
O=C(COc1ccccc1[N+](=O)[O-])OCCCOC(=O)COc1ccccc1[N+](=O)[O-]	–	–	–	–	–	–	·	·
C/C=C\C=C/C(=O)Nc1cccc(C2=NOC3(C2)C[C@@H](C(N)=O)N(C(=O)COc2ccc(Cl)cc2)C3)c1 (some centres undefined)	–	–	–	–	–	–	·	·
COc1cc(OC)cc(C(=O)N2CCC(C(=O)c3ccc(F)cc3)CC2)c1	–	–	–	–	–	–	·	·
C/C=C/C=C/C(=O)Nc1cccc(C2=NOC3(C2)C[C@H](C(N)=O)N(C(=O)CC(c2ccccc2)c2ccccc2)C3)c1 (some centres undefined)	·	–	–	·	·	·	·	·
SMILES	CCR6 antagonist	APJ antagonist	APJ agonist	HTR2A ag	CXCR6 inh	EBI2 antag	MOR ag counter	HTR2A ag conf
CN(Cc1ccccc1)C(=O)c1nc[nH]c1C(=O)N1CCN(C(=O)OC(C)(C)C)CC1	–	–	–	–	–	–	·	·
Cc1ccccc1-c1nnc(CS(=O)(=O)c2ccccc2)o1	–	–	–	–	–	–	·	·
CC1CN(CC(=O)NCc2ccccc2)CC(C)O1 (centres undefined)	–	–	–	15	–	–	–	–
CCOc1ccc(/C=N/NC(=O)c2ccc(Cn3cc([N+](=O)[O-])cn3)o2)cc1	–	–	–	–	–	–	·	·
COc1cccc(C(=O)NNC(=O)CCN2CCN(c3ccccc3)CC2)c1	–	–	–	23	–	–	–	48
COc1ccc2[nH]cc(CCNC(=O)C3CCCCC3)c2c1	–	–	–	15	–	–	–	–
CCCCn1ccnc1C	–	·	·	–	–	–	·	·
Cc1cc(C)n2nc(CNS(=O)(=O)c3ccc(C(C)(C)C)cc3)nc2n1	·	·	·	22	–	–	–	–
N/C(=N\OC(=O)c1ccccc1Cl)c1cccc([N+](=O)[O-])c1	–	–	–	15	–	–	–	–
O=C(CSc1nnc(-c2ccc(Cl)cc2)n1-c1ccc(Cl)cc1)N/N=C/c1ccccc1C(=O)O	–	–	–	·	·	·	·	·
COc1ccc(-c2csc(NC(=S)NC(=O)c3ccc4ccccc4c3)n2)cc1OC	–	–	–	–	–	–	·	·
C[C@@H]1c2ccccc2N2C[C@H](Cc3ccc(C(=O)c4ccccc4)cc3)C[C@@H]12	·	·	·	16	–	–	–	–
Cc1sc(-c2ccccn2)nc1OC(=O)c1ccc(F)cc1F	–	·	·	15	–	–	–	–
Cc1ccc(S(=O)(=O)Nc2ccccc2-c2ccccc2NS(=O)(=O)c2ccc(C)cc2)cc1	–	–	–	–	–	–	·	·
COc1ccc(NC(=O)CCN2CC(C)OC(C)C2)c(OC)c1 (centres undefined)	–	–	–	–	–	–	·	·
CCNC(=O)CCS(=O)(=O)c1ccc2ccccc2c1	–	–	–	16	–	–	–	–
CC(C)(C)OC(=O)NCCCC[C@@H](C(=O)N1CCN(C(=O)OC(C)(C)C)CC1)n1cc(CCC(=O)O)nn1	–	–	–	–	–	–	·	·
CCN(c1cccc(C)c1)S(=O)(=O)c1cccc(C(=O)O)c1	–	–	–	–	–	–	·	·
C/C(=N\Nc1ccc(Cl)c(C(=O)O)c1)c1ccccn1	–	–	–	–	–	–	·	·
O=C(CN1CCCCCC1)N/N=C/c1ccc(Cl)c(Cl)c1	–	–	–	–	–	–	·	·
O=C(NCc1cccs1)C1CCCN1C(=O)Nc1cccc(F)c1 (centres undefined)	–	–	–	17	–	–	–	–

Source: PubChem BioAssay
